Measurements: article PMC8103808 (Journal of medicinal chemistry, 2020)
“Also recorded” adds a separate entry of the source. One block for each compound: values may come before it.

How the values were obtained:
PDI [1] = molecular target: T1, PDI (Homo sapiens, UniProt P07237); experiment: Protein mass spectrometry; format: binding; conditions: 10 μM PDI, 100 μM DTT, 100 μM compound
Summary of the method: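 Recombinant human PDI (10 μM) was incubated with 100 μM test compound and 100 μM DTT for 30 min before injection for Q-TOF intact-protein mass spectrometry to detect covalent adducts.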

PDIA1 [2] = molecular target: T2, PDIA1 (Homo sapiens, UniProt P07237); experiment: Glutathione competition in PDI reductase assay; format: biochemical; conditions: 5 mM GSH
T2 sequence (P07237 18-508): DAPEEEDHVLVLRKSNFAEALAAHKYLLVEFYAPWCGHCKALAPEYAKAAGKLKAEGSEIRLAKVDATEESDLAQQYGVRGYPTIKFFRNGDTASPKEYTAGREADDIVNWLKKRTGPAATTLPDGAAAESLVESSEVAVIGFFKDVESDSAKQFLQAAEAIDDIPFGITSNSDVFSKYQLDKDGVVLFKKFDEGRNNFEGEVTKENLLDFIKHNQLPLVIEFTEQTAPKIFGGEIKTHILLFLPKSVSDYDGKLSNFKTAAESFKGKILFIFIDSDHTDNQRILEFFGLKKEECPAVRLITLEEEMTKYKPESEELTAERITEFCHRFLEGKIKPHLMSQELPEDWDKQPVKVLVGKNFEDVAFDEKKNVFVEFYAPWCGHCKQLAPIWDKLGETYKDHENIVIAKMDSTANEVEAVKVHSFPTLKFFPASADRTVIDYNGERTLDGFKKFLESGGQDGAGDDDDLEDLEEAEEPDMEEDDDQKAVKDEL

U−118 MG cells = experiment: Colony formation assay with or without BSO pretreatment; format: cell-based, human; conditions: BSO pretreatment 24 h
Summary of the method: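 U-118 MG cells grown in RPMI-1640 with 10% FBS were seeded at 600 cells/well and allowed to attach. Serial dilutions of buthionine sulfoximine were added 24 h later, with pretreatment overnight (24 h per legend), then serial dilutions of test compound. Cells were cultured 10–14 days until colonies formed, stained 1 h with crystal violet/formaldehyde/methanol, washed with water and imaged.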

U−87 MG cells [3] = experiment: MTT growth inhibition assay in U-87 MG cells; format: cell-based; conditions: Homo sapiens, read-out: MTT (% inhibition at 30 μM)
Summary of the method: (§1)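 Cells were grown at 37 °C, 5% CO₂ in 10% FBS medium: DMEM for U-87 MG, RPMI-1640 for A-172. Duplicate wells of 3000–5000 cells were attached overnight, then exposed to 30 μM test compound for 72 h. MTT (3 mg/mL) was added for 4 h at 37 °C and formazan dissolved in DMSO before reading A570. Inhibition (%) = [1−(At−Ab)/(Ac−Ab)]×100.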

U−87 MG cells [4] = experiment: Bromouridine nascent RNA sequencing; format: cell-based, human; conditions: 20 μM, 4 h; GSEA
A-172 cells = experiment: MTT growth inhibition assay in A-172 cells; format: cell-based; conditions: Homo sapiens, A 172, read-out: MTT (% inhibition at 30 μM)
Summary of the method: as §1

PDIA1 [5] = molecular target: T2, PDIA1; experiment: PDI reductase assay; format: biochemical
PDI [6] = molecular target: T1, PDI; experiment: Gel-based competition with fluorescent probe PACMA57; format: binding; conditions: 100 μM compound
PDI [7] = molecular target: T1, PDI; experiment: kinact/KI determination in PDI reductase assay with reduced PDI; format: biochemical
PDI H256A mutant = PDI H256A mutant (Homo sapiens, UniProt P07237, H256A); experiment: PDI reductase assay with H256A mutant; format: biochemical; conditions: Histidine 256 in b′ domain mutated to alanine
Chain of PDI H256A mutant (P07237 18-508 H256A): as the sequence (P07237 18-508) above, with H239A counted along it
Summary of the method: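 H256A PDI was made by site-directed mutagenesis, expressed in BL21(DE3) and purified like wild type. Enzyme (0.4 μM or 50 nM) was preincubated with test compound for 1 h at 37 °C in 100 mM sodium phosphate, 2 mM EDTA, 8 μM DTT, pH 7.0. DTT (500 μM; 125 μM for 50 nM enzyme) and 130 μM bovine insulin were added, and reduction proceeded at room temperature. Insulin B-chain aggregation was read at 620 nm, and activity calculated from ΔOD over 60 min (180 min for 50 nM).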

PDIA2 [8] = molecular target: T3, PDIA2 (Homo sapiens, UniProt Q13087); experiment: PDI reductase assay with PDIA2; format: biochemical
T3 sequence (Q13087 22-525): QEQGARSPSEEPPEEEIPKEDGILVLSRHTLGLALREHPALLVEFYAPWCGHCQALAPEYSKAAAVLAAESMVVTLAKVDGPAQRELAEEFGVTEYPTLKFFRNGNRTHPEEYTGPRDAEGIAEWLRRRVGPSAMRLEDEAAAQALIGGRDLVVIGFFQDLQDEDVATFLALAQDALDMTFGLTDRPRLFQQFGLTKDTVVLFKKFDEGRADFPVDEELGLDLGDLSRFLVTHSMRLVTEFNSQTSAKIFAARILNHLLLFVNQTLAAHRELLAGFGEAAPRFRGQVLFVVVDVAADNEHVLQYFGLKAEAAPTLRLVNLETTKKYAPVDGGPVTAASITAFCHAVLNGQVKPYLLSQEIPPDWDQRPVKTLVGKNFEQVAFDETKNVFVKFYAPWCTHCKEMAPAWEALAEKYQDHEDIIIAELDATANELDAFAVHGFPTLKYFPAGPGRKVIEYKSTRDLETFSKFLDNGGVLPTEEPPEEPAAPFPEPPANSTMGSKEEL

PDIA3 [9] = molecular target: T4, PDIA3 (Homo sapiens, UniProt P30101); experiment: PDI reductase assay with PDIA3; format: biochemical
T4 sequence (P30101 25-505): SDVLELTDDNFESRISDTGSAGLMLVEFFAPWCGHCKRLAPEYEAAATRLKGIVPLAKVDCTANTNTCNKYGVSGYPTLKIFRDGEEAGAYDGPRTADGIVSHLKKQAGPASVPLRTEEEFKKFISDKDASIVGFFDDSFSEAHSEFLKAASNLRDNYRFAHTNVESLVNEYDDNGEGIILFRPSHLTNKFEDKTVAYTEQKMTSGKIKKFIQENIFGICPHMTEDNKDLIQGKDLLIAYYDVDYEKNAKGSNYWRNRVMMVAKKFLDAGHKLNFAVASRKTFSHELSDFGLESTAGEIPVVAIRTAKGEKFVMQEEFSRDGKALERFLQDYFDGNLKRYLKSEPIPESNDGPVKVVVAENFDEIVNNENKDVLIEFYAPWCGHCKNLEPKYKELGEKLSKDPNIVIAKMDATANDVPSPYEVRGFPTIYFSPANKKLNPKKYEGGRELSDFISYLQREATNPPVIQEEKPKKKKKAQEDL

PDI [10] = molecular target: T1, PDI; experiment: Thermal shift assay; format: binding; conditions: oxidized PDI; 100 μM compound
PDI [11] = molecular target: T1, PDI; experiment: Reversibility; format: biochemical; conditions: for PDI activity recovery after 100-fold dilution: 50 μM compound with 40 μM PDI, 3 h at room temperature; for PDI activity recovery after dilution: compound concentrations 10 times that of the protein
PDI b′ domain = PDI b′ domain (Homo sapiens, UniProt P07237); experiment: ANS spectral scan; format: binding; conditions: 5 μM PDI, 100 μM compound
Chain of PDI b′ domain (P07237 18-508): as the sequence (P07237 18-508) above
Summary of the method: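 Recombinant N-terminally His-tagged human PDI, expressed in E. coli BL21(DE3) and Ni-NTA purified, at 5 μM with 100 μM test compound or matching DMSO in TBS for 1 h at 37 °C. ANS then added and incubated 20 min at 25 °C in the dark. Fluorescence spectrum recorded at Ex 370 nm, Em 400–700 nm.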

serum albumin = serum albumin (Bos taurus, UniProt P02769); experiment: Gel-based binding in cell-free medium with fetal bovine serum; conditions: cell-free medium supplemented with fetal bovine serum
Chain of serum albumin (P02769 25-607): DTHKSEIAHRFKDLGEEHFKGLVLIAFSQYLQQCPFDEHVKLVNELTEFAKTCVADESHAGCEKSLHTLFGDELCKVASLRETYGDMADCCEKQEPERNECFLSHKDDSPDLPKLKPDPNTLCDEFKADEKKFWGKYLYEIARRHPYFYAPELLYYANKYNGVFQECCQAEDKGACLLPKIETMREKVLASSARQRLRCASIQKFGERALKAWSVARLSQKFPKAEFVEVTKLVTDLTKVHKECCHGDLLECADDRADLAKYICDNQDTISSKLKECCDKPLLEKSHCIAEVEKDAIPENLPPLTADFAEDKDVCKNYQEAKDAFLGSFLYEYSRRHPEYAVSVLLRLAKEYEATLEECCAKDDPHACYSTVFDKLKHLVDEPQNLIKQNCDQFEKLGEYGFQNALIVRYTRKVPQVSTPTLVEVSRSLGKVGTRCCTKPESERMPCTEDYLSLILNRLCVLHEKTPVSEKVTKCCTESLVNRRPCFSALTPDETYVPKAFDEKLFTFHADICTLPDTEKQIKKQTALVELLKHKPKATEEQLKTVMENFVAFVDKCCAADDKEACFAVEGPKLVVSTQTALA
Summary of the method: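 Cell-free DMEM, with 10% FBS added, was incubated overnight at 37 °C with 20 μM BODIPY-labelled test compound. Binding to serum albumin was assessed by in-gel imaging of the labelled protein.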

PDIA1 [12] = molecular target: T2, PDIA1; experiment: Gel-based binding assay with recombinant PDIA1; conditions: recombinant protein
Summary of the method: (§2)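 Each protein at 3.5 µM in CelLytic M buffer was incubated with BODIPY-labelled test compound overnight at room temperature. PDIA1 and PDIA2 are recombinant human; PDIA1 is His-tagged and expressed in E. coli BL21(DE3). Samples were boiled in Laemmli or non-reducing sample buffer, resolved on 10% polyacrylamide gels, and imaged immediately for labelled protein.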

PDIA2 [13] = molecular target: T3, PDIA2; experiment: Gel-based binding assay with recombinant PDIA2; conditions: recombinant protein
Summary of the method: as §2

PDIA3 [14] = molecular target: T4, PDIA3; experiment: Gel-based binding assay with recombinant PDIA3; conditions: recombinant protein
Summary of the method: as §2

BSA = BSA (Bos taurus, UniProt P02769); experiment: Gel-based binding assay with BSA; design: species or system bovine
Chain of BSA (P02769 25-607): as above
Summary of the method: as §2

T1 sequence (P07237 18-508): as the sequence (P07237 18-508) above

kinact/KI (PDI [7]): 2600 M⁻¹ s⁻¹
activity against H256A mutant PDI (PDI H256A mutant): retained their activity
inhibition of PDIA2 activity (PDIA2 [8]): inhibited activity of PDIA2
inhibition of PDIA3 activity (PDIA3 [9]): could also inhibit PDIA3 activity
competition with ANS fluorescence (PDI b′ domain): did not lower the fluorescence of ANS
SMILES: COc1ccc(C(c2cc3c(cc2O)OCO3)N2CCOCC2)cc1OC (stereo not shown) [AS15]
stabilization of PDI to thermal degradation (PDI [10]): did not stabilize PDI to thermal degradation
PDI activity recovery after 100-fold dilution (PDI [11]): did not maintain the characteristics of the high concentration of inhibitor after dilution
PDI activity recovery after dilution (PDI [11]): behave like the expected irreversible inhibitor

activity against H256A mutant PDI (PDI H256A mutant): retained their activity
inhibition of PDIA2 activity (PDIA2 [8]): inhibited activity of PDIA2
PDI activity recovery after dilution (PDI [11]): too active at this ratio
competition with ANS fluorescence (PDI b′ domain): did not lower the fluorescence of ANS
SMILES: Oc1c(C(Nc2ccccn2)c2ccc(Cl)cc2)ccc2cccnc12 (stereo not shown) [CD343]
stabilization of PDI to thermal degradation (PDI [10]): did not stabilize PDI to thermal degradation
PDI activity recovery after 100-fold dilution (PDI [11]): did not maintain the characteristics of the high concentration of inhibitor after dilution

PDI inhibition in the PDI reductase assay (in words) (PDIA1 [5]): did not inhibit PDI activity
binding to serum albumin (serum albumin): bound to serum albumin
SMILES: CC1=CC(C)=[N+]2C1=C(c1ccc(NC(=O)c3ccc(C(c4cc5c(cc4O)OCO5)N4CCCCC4)cc3)cc1)c1c(C)cc(C)n1[B-]2(F)F (stereo not shown) [compound 15, N-(4-(5,5-Difluoro-1,3,7,9-tetramethyl-5H-4λ^4,5λ^4-dipyrrolo[1,2-c:2’,1’-f][1,3,2]diazaborinin-10-yl)phenyl)-4-((6-hydroxybenzo[d][1,3]dioxol-5-yl)(piperidin-1-yl)methyl)benzamide]

binding to serum albumin (serum albumin): bound to serum albumin
binding to PDIA1 (PDIA1 [12]): covalently binds; also recorded: bound
binding to PDIA2 (PDIA2 [13]): bound
binding to PDIA3 (PDIA3 [14]): bound
binding to BSA (BSA): bound
SMILES: CC1=CC(C)=[N+]2C1=C(c1ccc(C(=O)NCCNC(=O)c3ccc(C(c4cc5c(cc4O)OCO5)N4CCCCC4)cc3)cc1)c1c(C)cc(C)n1[B-]2(F)F (stereo not shown) [compound 16]

The next lines start with the compound.

SMILES: Oc1c(C(c2ccc(F)cc2)N2CCN(C(c3ccc(F)cc3)c3ccc4cncnc4c3O)CC2)ccc2cncnc12 (stereo not shown) [5d dimer]
covalent binding to PDI by mass spectrometry (PDI [1]): bound to PDI
PDI inhibition in the presence of competing glutathione (PDIA1 [2]): less sensitive to glutathione competition than the monomer
potency in colony formation assay, dependence on BSO (U−118 MG cells): more potent and its potency was not dependent on BSO addition

SMILES: Oc1c(C(c2ccc(F)cc2)N2CCNCC2)ccc2cncnc12 (stereo not shown) [5d, 7-((4-Fluorophenyl)(piperazin-1-yl)methyl)quinazolin-8-ol]
covalent binding to PDI by mass spectrometry (PDI [1]): bound to PDI
PDI inhibition in the presence of competing glutathione (PDIA1 [2]): maintained potency
potency in colony formation assay, dependence on BSO (U−118 MG cells): more sensitive to BSO addition

SMILES: Oc1c(C(c2ccncc2)N2CCCCC2)ccc2ccoc12 (stereo not shown) [5p, 6-(Piperidin-1-yl(pyridin-4-yl)methyl)benzofuran-7-ol]
inhibition at 30 µM (U−87 MG cells [3]): 1%
effect on transcription (gene set enrichment) (U−87 MG cells [4]): upregulates transcription of genes involved in the unfolded protein response

SMILES: Oc1cc2c(cc1C(c1ccccc1)N1CCCCC1)OCO2 (stereo not shown) [6b, 6-(phenyl(piperidin-1-yl)methyl)benzo[d][1,3]dioxol-5-ol]
inhibition at 30 µM (A-172 cells): 17%

SMILES: Oc1cc2c(cc1C(c1ccc(F)cc1)N1CCCCC1)CCC2 (stereo not shown) [6f, 6-((4-Fluorophenyl)(piperidin-1-yl)methyl)-2,3-dihydro-1H-inden-5-ol]
PDI inhibition in the PDI reductase assay (in words) (PDIA1 [5]): completely lost activity
inhibition at 30 µM (U−87 MG cells [3]): 13%
covalent binding to PDI by mass spectrometry (PDI [1]): did not demonstrate covalent binding to PDI
competition with PACMA57 for binding to PDI (PDI [6]): did not compete with PACMA57
